The source made the active and inactive calls. No cut-off for these calls is given here.
How the values were obtained:
IGROV-1 [1] = test: Effect on p21 mRNA level in human IGROV-1 cells at 5 uM incubated for 6 hrs by RT-PCR analysis; type: functional, cell-based
How it was run: (§1)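 IGROV1 given 5 μM versus vehicle; RNA extracted by spin column, reverse transcribed, CCND1, CDKN1A and ITAG5 transcripts quantified by qRT-PCR as fold change versus vehicle; at least triplicate, Student's t-test, p<0.05.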

IGROV-1 [2] = test: Effect on p21 level in human IGROV-1 cells at 5 uM incubated for 6 hrs by Western blot analysis; type: functional, cell-based
IGROV-1 [3] = test: Downregulation of CCND1 level in human IGROV-1 cells at 5 uM incubated for 6 hrs by Western blot analysis; type: functional, cell-based
How it was run: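 IGROV1 exposed to 5 μM; RIPA lysates at 4 °C, protein quantified, SDS-PAGE (12.5% or 7.5%), nitrocellulose blot probed overnight at 4 °C for cyclin D1 or α5 integrin subunit; densitometry normalized to α-tubulin, percent of vehicle, mean ± SD of three experiments.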

IGROV-1 [4] = test: Downregulation of CCND1 mRNA level in human IGROV-1 cells at 5 uM incubated for 6 hrs by RT-PCR analysis; type: functional, cell-based; how it was run: as §1
CNS carcinoma cell = test: Cell growth inhibition of human CNS carcinoma cells incubated for 48 hrs by SRB assay; type: functional
How it was run: (§2)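 NCI-60 five-concentration screen: lines seeded 5×10^3–4×10^4 cells/well depending on line; compound diluted in fresh medium at scalar concentrations 0–100 or 0–1000 μM; 48 h exposure, in situ fixation, sulforhodamine B protein staining, optical density read; GI50, TGI and LC50 per NCI procedures; panel mean = mean graph midpoint.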

[5] = Cytotoxicity against human HDFa cells assessed as reduction in cell viability incubated for 24 hrs by MTT assay; type: toxicity, cell-based
How it was run: (§3)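 IGROV1 and HDFa in RPMI 1640 + 10% FCS, 2 mM glutamine, 37 °C, 5% CO2; seeded 1.5×10^4/well, after 24 h exposed 24 h to 0.010–500 μM (DMSO ≤0.1%). MTT 0.2 mg/mL in PBS 2 h at 37 °C, absorbance 570 nm; IC50 from dose-response, three independent experiments each in triplicate; SI = HDFa IC50/IGROV1 IC50.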

IGROV-1 [6] = test: Downregulation of RAD51 mRNA level in human IGROV-1 cells at 5 uM pretreated for 24 hrs followed by UV exposure for 6 hrs by qRT-PCR analysis; type: functional, cell-based; conditions: time 30.0 hrs
How it was run: (§4)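 IGROV1 pretreated 24 h with 5 μM then UV-irradiated (7.5 W lamp, 3 min); CCND1 and RAD51 mRNA by qRT-PCR after column RNA extraction and reverse transcription, fold change versus vehicle; at least triplicate, Student's t-test.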

Breast cancer cell line = test: Cytostatic activity against human Breast cancer cells incubated for 48 hrs by SRB assay; type: functional; how it was run: as §2
IGROV-1 [7] = test: Antiproliferative activity against human IGROV-1 cells at 5 uM incubated upto 48 hrs by quantitative phase imaging microscopy; type: functional, cell-based
How it was run: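 Quantitative phase imaging on IGROV1 seeded 4×10^3/well, 24 h later given 5 μM (six replicates; DMSO ≤0.1% final). Images hourly for 2 days at 37 °C, 5% CO2. Cell count and confluence normalized to experiment start; doubling time derived from growth.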

Ovarian cancer cell line = test: Cytotoxicity against human Ovarian cancer cells incubated for 48 hrs by SRB assay; type: functional; how it was run: as §2
NSCLC = test: Cell growth inhibition of human NSCLC cells incubated for 48 hrs by SRB assay; type: functional; how it was run: as §2
IGROV-1 [8] = test: Anti-motility activity in human IGROV-1 cells assessed as decrease in cell velocity at 5 uM incubated for 24 hrs; type: functional, cell-based
How it was run: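 Livecyte quantitative phase imaging, label-free single-cell tracking; IGROV1 seeded 4×10^3/well, treated after 24 h with 5 μM in six replicates; frames every 60 min for 2 days, 10× objective, 37 °C, 5% CO2. Each cell tracked for displacement, instantaneous velocity and directionality.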

IGROV-1 [9] = test: Cytotoxicity against human IGROV-1 cells assessed as reduction in cell viability incubated for 24 hrs by MTT assay; type: functional, cell-based; conditions: IGROV-1, 24 h; how it was run: as §3
Prostatic carcinoma cell = test: Cell growth inhibition of human Prostate carcinoma cells incubated for 48 hrs by SRB assay; type: functional; how it was run: as §2
IGROV-1 [10] = test: Induction of DNA damage in human IGROV-1 cells assessed as increase in gamma-H2AX phosphorylation at 5 uM pretreated for 24 hrs followed by UV exposure for 6 hrs by Western blot analysis; type: functional, cell-based; conditions: time 30.0 hrs
How it was run: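 IGROV1 pretreated 24 h with 5 μM, then UV-irradiated with a 7.5 W lamp for 3 min; UV alone as positive control. Cyclin D1 and RAD51 by RIPA-lysate Western blot normalized to α-tubulin; γH2AX by acid-extracted histone blot normalized to H1; percent of vehicle, mean ± SD, three experiments.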

Melanoma cell line = test: […] against human Melanoma cells incubated for 48 hrs by SRB assay; type: functional; conditions: read-out: LC50 (the source's name)
How it was run: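 NCI DTP five-concentration screen. Cells were seeded at 5 × 10³–4 × 10⁴ cells/well, depending on the line. Compounds were diluted in fresh medium and added at scalar concentrations over 0–1000 µM or 0–100 µM. After 48 h the cells were fixed in situ, stained with sulforhodamine B, and optical density was read. GI50, TGI and LC50 were derived by NCI procedures, and the panel mean is the mean graph midpoint.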

[11] = Upregulation of histone H2/H3 acetylation in human IGROV-1 cells incubated for 6 hrs by Western blot analysis relative to control; type: functional
How it was run: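 IGROV1 seeded 1.5×10^4 cells/cm², after 48 h exposed 6 h to 5 μM final; histones acid-extracted (0.4 N H2SO4) from nuclei isolated with 10 mM butyrate washes, acetone-precipitated, 15% SDS-PAGE, blotted with anti-acetyl-lysine; densitometry normalized to histone H1, percent of vehicle, mean ± SD of three experiments.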

Renal cancer cell line = test: Cytostatic activity against human Renal cancer cells incubated for 48 hrs by SRB assay; type: functional; how it was run: as §2
[12] = Cytostatic activity against human Leukemia cancer cells incubated for 48 hrs by SRB assay; type: functional, Leukemia cell; how it was run: as §2
IGROV-1 [13] = test: Downregulation of CCND1 mRNA level in human IGROV-1 cells at 5 uM pretreated for 24 hrs followed by UV exposure for 6 hrs by qRT-PCR analysis; type: functional, cell-based; conditions: time 30.0 hrs; how it was run: as §4

For CC(C)(C)c1cc(/C=C2/C(=O)Nc3cc(Cl)ccc32)c(O)c(/C=C2/C(=O)Nc3cc(Cl)ccc32)c1, the Activity (IGROV-1 [1]) was “inactive”, the Activity (IGROV-1 [2]) was “inactive” and the Activity (IGROV-1 [3]) was “Active”. The Activity (IGROV-1 [4]) was “Active”, the GI50 (CNS carcinoma cell) was 2750 nM and the IC50 at 24 h [5] was 21.9 µM. The Activity (IGROV-1 [6]) was “Active”, the TGI (Breast cancer cell line) was 13.2 µM and the Activity (IGROV-1 [7]) was “Active”. For the same compound, the GI (Ovarian cancer cell line) was 30.9 µM, the GI (NSCLC) was 3.63 µM and the Activity (IGROV-1 [8]) was “Active”. The IC50 (IGROV-1 [9]) was 6.06 µM, the GI (Prostatic carcinoma cell) was 3.63 µM and the Activity (IGROV-1 [10]) was “Active”. The CC50 (Melanoma cell line) was 8.51 µM, the Activity [11] was 55.2% and the GI (Renal cancer cell line) was 11.22 µM. For the same compound, the GI [12] was 18.62 µM and the Activity (IGROV-1 [13]) was “Active”.

— ChEMBL document CHEMBL5500359, “Identification of a new bisindolinone arresting IGROV1 cells proliferation” (Eur J Med Chem, 2024)
